Screening data as filed in PubChem.
Rows were chosen to be rich in hits. Some 1.7% of all compounds tested hit in one or more screens of this group.
F508del corr: CFTR F508del correction in bronchial cells | CFBE cells, YFP halide quenching; stimulated with forskolin plus potentiator P3; % fluorescence drop versus neutral controls | activity (quench increase), % at 7.58 µM | hit rate 0.36% among 350,000 | AID 720511;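 active means mean added fluorescence quench of at least 8% versus neutral control, with both replicates also reaching 8%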;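 further: cells transiently co-express mutant CFTR-F508del with the halide-sensitive YFP; corrector assay measuring rescue of mutant channel to the surface after 24 h compound exposure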
miR-122 sensor: miR-122 inhibition in Huh7 cells | Huh7 miR-122 Renilla luciferase sensor, 48 h; neutral wells = 0, positive control = 100 | activation (reporter increase), % at 12.5 µM | hit rate 0.3% among 340,000 | AID 602342;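 active means mean replicate activation score at least 90 and every replicate individually at or above 90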;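 further: higher luciferase means less miR-122 activity so hits act as miR-122 inhibitors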
PGC1a acetyl inh: modulators of PGC1a acetylation. U2OS PGC1a acetylation, AlphaScreen anti-acetyl-lysine; with virally co-expressed GCN5 acetyltransferase. inhibition, % at 15.6 µM. hit rate 0.17% among 350,000. AID 651687;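 active means every replicate shows inhibition of at least 40%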;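 further: 0% = neutral control wells and 100% = positive control wells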
CAL PDZ FP-1: blocks peptide binding to human CAL PDZ domain. purified CAL PDZ, TMR-peptide fluorescence polarization, 1 h. inhibition, % at 20 µM. hit rate 0.02% among 330,000. AID 504414;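 active means highest replicate inhibition of at least 40%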;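 further: plate controls were DMSO neutral control wells for no effect and unlabeled competitor peptide control wells for full effect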
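Test system: purified CerCALP PDZ construct; Compound dosing: one concentration, 20 µM compound; Also added: TMR-labelled reporter peptide T*-PRC34 bound in PDZ groove; Read-out: inhibition from polarization loss; Controls: unlabelled peptide and DMSO controls; Signal: FP readout, S and P plane fluorescence; Incubation: 1 h at RT.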
CAL PDZ FP-2: CAL PDZ (human) peptide binding inhibition; Q9HD26; hit rate 0.92% among 300,000; inhibition, % at 24.9 µM; purified CAL PDZ, TMR-peptide fluorescence polarization, 1 h; AID 602252;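 active means mean inhibition of at least 30% with at least half of replicates also reaching 30%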;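 further: 0% = DMSO neutral control and 100% = excess unlabeled competitor peptide PRC23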
ARNT-TACC3 inh: ARNT/TACC3 interaction disruption; Q9Y6A5; AlphaScreen His-ARNT PAS-B/GST-TACC3 binding, luminescence; TACC3 fragment carries E629A point mutation; inhibition, % at 9.99 µM; hit rate 0.66% among 390,000;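 active means mean inhibition of replicates at least 50% and at least half of replicates each reaching 50%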;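 further: 0% = complete ARNT plus TACC3 wells and 100% = ARNT alone without TACC3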
* marks the source's active call; other numbers are inactive results; . = no result shown; [ ] = remark or other dose.

SMILES | F508del corr | miR-122 sensor | PGC1a acetyl inh | CAL PDZ FP-1 | CAL PDZ FP-2 | ARNT-TACC3 inh
Cc1cc[n+](C(C)C(=O)c2ccc(-c3ccccc3)cc2)cc1 (stereo not given) | 4 | . | 1 | -1 | . | -1
COc1ccc(-c2nn(CCC#N)cc2/C=N/O)cc1 | -3 | . | 3 | 0 | -2 | -8
CCOc1ccc(NS(=O)(=O)c2cc3c(cc2C)N(C)CCO3)cc1 | -1 | 74 | 10 | 0 | 0 | 7
Cc1ccc(S(=O)(=O)N(C)C[C@@H]2Oc3ccc(NC(=O)NC4CCCCC4)cc3CC(=O)N([C@@H](C)CO)C[C@@H]2C)cc1 | 1 | -7[16.7 µM] | 2 | . | . | 2
CCCCn1cnc2c(c(CC#N)nn2-c2ccccc2)c1=N | 9.4* | -4 | 5 | -1 | . | .
O=[N+]([O-])c1cc2c(cc1/C=N/n1c(-c3ccccn3)n[nH]c1=S)OCO2 | . | . | . | 1 | -6 | 71*
CN(C)C(=O)C[C@@H]1CC[C@H]2[C@H](COc3ccc(NC(=O)C4CCOCC4)cc3C(=O)N2C)O1 | 0 | -3[16.7 µM] | -6 | . | . | -12
O=C(O)CC1S/C(=N/N=C/C=C/c2ccccc2[N+](=O)[O-])NC1=O (stereo not given) | . | -5 | 8 | 0 | 4 | 34*
C[C@@H]1CN([C@H](C)CO)C(=O)c2cc(NC(=O)Nc3ccc4c(c3)OCO4)ccc2O[C@@H](C)CCCCO[C@H]1CN(C)C(=O)c1ccccc1 | 2 | -19[16.7 µM] | -1 | . | . | 3
C[C@H](CO)N1C[C@H](C)[C@H](CN(C)Cc2ccc3c(c2)OCO3)Oc2c(NC(=O)c3nc4ccccc4s3)cccc2C1=O | 0 | . | . | . | . | .
C[C@H](CO)N1C[C@H](C)[C@@H](CN(C)Cc2ccc(Oc3ccccc3)cc2)Oc2c(NC(=O)c3ccncc3)cccc2C1=O | 2 | 111*[16.7 µM] | -2 | -1 | -1 | -1
O=C(c1ccc(NS(=O)(=O)c2cccc(F)c2)cc1)N1CCCCC1 | -1 | 5 | 1 | -2 | 36* | -9
Cc1ccc(C(=O)N/N=C/c2cc(Br)ccc2O)cn1 | 12* | . | . | -4 | -8 | 20
CCCNC(=O)Nc1ccc2c(c1)C(=O)N(C)C[C@H](OC)[C@H](C)CN(CCC(F)(F)F)[C@H](C)CO2 | 0 | 7[16.7 µM] | -4 | . | . | .
Cc1cnc(NC(=O)NCC2CCCC(CNC(=O)Nc3ncc(C)s3)C2)s1 (stereo not given) | 0 | -1 | . | -1 | 67* | -1
Cc1ccn2c(Nc3ccccc3)c(-c3ccccn3)nc2c1 | -3 | 11 | 12 | 1 | 0 | 43
CCCN1C[C@H](C)[C@H](OC)CN(C)C(=O)c2cc(NC(=O)c3cccc(OC)c3)ccc2OC[C@@H]1C | 1 | 6[16.7 µM] | -19 | . | . | .
NC(=O)NC(=O)CC1S/C(=N/N=C2/NC(=O)CS2)NC1=O (stereo not given) | -3 | . | -4 | -1 | -6 | 66*
COc1cc(N)c2ncccc2c1Br | 1 | . | 21 | 2 | 0 | 107*
CC(C(=O)NCC1CCCO1)N1C(=O)C2C3CC(C(Br)C3Br)C2C1=O (stereo not given) | 2 | -2 | 7 | 1 | 109* | -8
O=c1c2c(-c3ccccc3)csc2ncn1/N=C/c1cccc([N+](=O)[O-])c1O | 2 | 8 | . | 1 | . | 72*
O=C(NCCCN1CCCC1=O)c1cc2c(s1)CCCCC2 | 0 | -9 | 6 | . | 80* | -10
O=S1(=O)N=C(N(CCO)/N=C/c2ccncc2)c2ccccc21 | -3 | -1 | 3 | -1 | -5 | 72*
COc1cccc(C(=O)CSc2nnc(CNS(=O)(=O)c3ccc(C)cc3)n2C)c1 | . | -1 | 89* | -1 | -1 | -7
CC(C)NC(=S)N/N=C/c1cc(Br)ccc1O | . | . | . | -1 | 3 | 53*
COC(=O)c1cc(S(=O)(=O)NCCc2ccc(SC)cc2)c[nH]1 | -3 | 5 | -7 | -1 | 76* | 2
CCNC(=O)C[C@H]1CC[C@H]2[C@@H](COc3ccc(NC(=O)C4CCCCC4)cc3C(=O)N2C)O1 | -1 | -17[16.7 µM] | 0 | . | . | -8
